From ChEMBL document CHEMBL4265973, “Broad-spectrum antibacterial amphiphilic aminoglycosides: A new focus on the structure of the lipophilic groups extends the series of active dialkyl neamines” (Eur J Med Chem, 2018)
≈ marks a conversion by molar mass, not a printed value.

Tests used:
Pseudomonas aeruginosa [1] = experiment: Antibacterial activity against Pseudomonas aeruginosa ATCC 27853 by microdilution assay; format: functional
In short: (§1)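 Broth microdilution per CLSI recommendations, using a fresh culture in cation-adjusted Mueller-Hinton broth (CA-MHB) and a starting inoculum of 10^6 cells; the MIC is the value read.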

Pseudomonas aeruginosa [2] = experiment: Antibacterial activity against Pseudomonas aeruginosa FO3 harboring AAC6'-2A by microdilution assay; format: functional
In short: (§2)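 Broth microdilution MIC per CLSI recommendations, fresh culture in cation-adjusted Mueller-Hinton broth, starting inoculum 10^6 cells.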

Escherichia coli [3] = experiment: microbe, parasite or virus in culture; settings: ATCC 25922
Klebsiella pneumoniae = experiment: Antibacterial activity against Klebsiella pneumoniae 700603 by microdilution assay; format: functional; in short: as §1
Pseudomonas aeruginosa [4] = experiment: Antibacterial activity against Pseudomonas aeruginosa PA22 harboring surexp MexXY by microdilution assay; format: functional; in short: as §2
[5] = Cytotoxicity against mouse J774 cells assessed as cell viability at 30 uM after 24 hrs by MTT assay relative to control; format: cell-based; settings: J774 cells, read-out: Activity
In short: (§3)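 Murine J774 macrophages are exposed for 24 h to compound at 10 or 30 µM, then given 0.2 mg/mL MTT for 1 h. The reaction is stopped with DMSO and OD read at 570 nm; viability is metabolic activity as % of control. The number of independent experiments is given per value.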

Staphylococcus aureus [6] = experiment: Antibacterial activity against Staphylococcus aureus ATCC 25923 by microdilution assay; format: functional; in short: as §2
Staphylococcus aureus [7] = experiment: Antibacterial activity against methicillin-resistant Staphylococcus aureus ATCC 33592 by microdilution assay; format: functional; in short: as §2
Escherichia coli [8] = experiment: Antibacterial activity against Escherichia coli L8058.1 harboring ANT2'-1A by microdilution assay; format: functional; in short: as §2
Escherichia coli [9] = experiment: Antibacterial activity against Escherichia coli PAZ505H8101 harboring AAC6'-1B by microdilution assay; format: functional; in short: as §2
Pseudomonas aeruginosa [10] = experiment: Antibacterial activity against Pseudomonas aeruginosa PA406 harboring triABC deletion mutant by microdilution assay; format: functional; in short: as §2
Acinetobacter lwoffii [11] = experiment: Antibacterial activity against Acinetobacter lwoffii ATCC 17925 by microdilution assay; format: functional; in short: as §1
Staphylococcus aureus [12] = experiment: Antibacterial activity against Staphylococcus aureus SA-1 expressing NorA pump by microdilution assay
Acinetobacter lwoffii [13] = experiment: Antibacterial activity against Acinetobacter lwoffii AI.88-483 harboring APH3'-6A by microdilution assay; format: functional; in short: as §2
[14] = Cytotoxicity against mouse J774 cells assessed as cell viability at 10 uM after 24 hrs by MTT assay relative to control; format: cell-based; settings: J774 cells, read-out: Activity; in short: as §3

Compound	MIC (Pseudomonas aeruginosa [1])	MIC (Pseudomonas aeruginosa [2])	MIC (Escherichia coli [3])	MIC (Klebsiella pneumoniae)	MIC (Pseudomonas aeruginosa [4])	viability at 24 h, 30 µM [5]	MIC (Staphylococcus aureus [6])	MIC (Staphylococcus aureus [7])	MIC (Escherichia coli [8])	MIC (Escherichia coli [9])	MIC (Pseudomonas aeruginosa [10])	MIC (Acinetobacter lwoffii [11])	MIC (Staphylococcus aureus [12])	MIC (Acinetobacter lwoffii [13])	viability at 24 h, 10 µM [14]
CCCCCCCCCCCO[C@@H]1[C@@H](N)[C@@H](O[C@H]2[C@H](O)[C@@H](OCCCCCCCCCCC)[C@H](N)C[C@@H]2N)O[C@H](CN)[C@H]1O	16 mg/L (≈ 25.4 µM)	16 mg/L (≈ 25.4 µM)	4 mg/L (≈ 6.34 µM)	32 mg/L (≈ 50.7 µM)	16 mg/L (≈ 25.4 µM)	14.1%	8 mg/L (≈ 12.7 µM)	64 mg/L (≈ 101 µM)	16 mg/L (≈ 25.4 µM)	16 mg/L (≈ 25.4 µM)	16 mg/L (≈ 25.4 µM)	32 mg/L (≈ 50.7 µM)	8 mg/L (≈ 12.7 µM)	32 mg/L (≈ 50.7 µM)	81.7%
NC[C@H]1O[C@H](O[C@H]2[C@H](O)[C@@H](OCc3ccc4ccccc4c3)[C@H](N)C[C@@H]2N)[C@H](N)[C@@H](OCc2ccc3ccccc3c2)[C@@H]1O						75.7%									
GENTAMICIN	1 mg/L	> 128 mg/L		4 to 8 mg/L	4 mg/L		0.25 to 0.5 mg/L	1 mg/L	64 mg/L	1 mg/L	< 0.25 mg/L	< 0.25 mg/L		2 mg/L	
NC[C@H]1O[C@H](O[C@H]2[C@H](O)[C@@H](O)[C@H](N)C[C@@H]2N)[C@H](N)[C@@H](O)[C@@H]1O [NEAMINE]	> 128 mg/L	> 128 mg/L	32 mg/L (≈ 99.3 µM)	32 mg/L (≈ 99.3 µM)	> 128 mg/L		16 to 32 mg/L (≈ 49.6 to 99.3 µM)	> 128 mg/L	32 mg/L (≈ 99.3 µM)	> 128 mg/L	64 mg/L (≈ 199 µM)	0.5 mg/L (≈ 1.55 µM)	8 mg/L (≈ 24.8 µM)	> 128 mg/L	
CCCCCCCCCO[C@@H]1[C@@H](N)[C@@H](O[C@H]2[C@H](O)[C@@H](O)[C@H](N)C[C@@H]2N)O[C@H](CN)[C@H]1OCCCCCCCCC	8 to 16 mg/L (≈ 13.9 to 27.8 µM)	8 to 16 mg/L (≈ 13.9 to 27.8 µM)	4 to 8 mg/L (≈ 6.96 to 13.9 µM)	16 to 32 mg/L (≈ 27.8 to 55.7 µM)	8 to 16 mg/L (≈ 13.9 to 27.8 µM)		4 mg/L (≈ 6.96 µM)	4 mg/L (≈ 6.96 µM)	8 mg/L (≈ 13.9 µM)	4 to 8 mg/L (≈ 6.96 to 13.9 µM)	8 to 16 mg/L (≈ 13.9 to 27.8 µM)	4 to 8 mg/L (≈ 6.96 to 13.9 µM)	4 mg/L (≈ 6.96 µM)	32 mg/L (≈ 55.7 µM)	
NC[C@H]1O[C@H](O[C@H]2[C@H](O)[C@@H](O[C@H]3O[C@H](CO)[C@@H](O)[C@H](N)[C@H]3O)[C@H](N)C[C@@H]2N)[C@H](N)C[C@@H]1O [TOBRAMYCIN]	< 0.25 mg/L	128 mg/L (≈ 274 µM)	1 mg/L (≈ 2.14 µM)	4 to 8 mg/L (≈ 8.56 to 17.1 µM)	0.5 mg/L (≈ 1.07 µM)		0.25 to 0.5 mg/L (≈ 0.535 to 1.07 µM)	64 mg/L (≈ 137 µM)	64 mg/L (≈ 137 µM)	32 mg/L (≈ 68.4 µM)	< 0.25 mg/L	< 0.25 mg/L	0.5 mg/L (≈ 1.07 µM)	0.5 to 1 mg/L (≈ 1.07 to 2.14 µM)	
CCCCCCCCO[C@@H]1[C@@H](N)[C@@H](O[C@H]2[C@H](O)[C@@H](OCCCCCCCC)[C@H](N)C[C@@H]2N)O[C@H](CN)[C@H]1O	2 mg/L (≈ 3.66 µM)	8 mg/L (≈ 14.6 µM)	4 mg/L (≈ 7.32 µM)	8 mg/L (≈ 14.6 µM)	8 mg/L (≈ 14.6 µM)	65.1%	1 mg/L (≈ 1.83 µM)	2 mg/L (≈ 3.66 µM)	4 mg/L (≈ 7.32 µM)	2 to 4 mg/L (≈ 3.66 to 7.32 µM)	2 mg/L (≈ 3.66 µM)	2 to 4 mg/L (≈ 3.66 to 7.32 µM)	1 mg/L (≈ 1.83 µM)	128 mg/L (≈ 234 µM)	91.3%
NC[C@H]1O[C@H](O[C@H]2[C@H](O)[C@@H](OCCCCc3ccc4ccccc4c3)[C@H](N)C[C@@H]2N)[C@H](N)[C@@H](OCCCCc2ccc3ccccc3c2)[C@@H]1O	4 mg/L (≈ 5.82 µM)	8 mg/L (≈ 11.6 µM)	8 mg/L (≈ 11.6 µM)	32 mg/L (≈ 46.6 µM)	8 mg/L (≈ 11.6 µM)		2 mg/L (≈ 2.91 µM)	2 mg/L (≈ 2.91 µM)	8 mg/L (≈ 11.6 µM)	4 mg/L (≈ 5.82 µM)	8 mg/L (≈ 11.6 µM)	2 mg/L (≈ 2.91 µM)	2 to 4 mg/L (≈ 2.91 to 5.82 µM)	> 128 mg/L	
NC[C@@H]1O[C@H](O[C@H]2[C@@H](O)[C@H](O[C@@H]3[C@@H](O)[C@H](N)C[C@H](N)[C@H]3O[C@H]3O[C@H](CN)[C@@H](O)[C@H](O)[C@H]3N)O[C@@H]2CO)[C@H](N)[C@@H](O)[C@@H]1O [FRAMYCETIN]	64 mg/L (≈ 104 µM)	128 mg/L (≈ 208 µM)	2 mg/L (≈ 3.25 µM)	4 to 8 mg/L (≈ 6.51 to 13 µM)	32 to 64 mg/L (≈ 52.1 to 104 µM)		1 to 2 mg/L (≈ 1.63 to 3.25 µM)	> 128 mg/L	1 mg/L (≈ 1.63 µM)	4 mg/L (≈ 6.51 µM)	2 to 4 mg/L (≈ 3.25 to 6.51 µM)	< 0.25 mg/L	0.5 to 1 mg/L (≈ 0.813 to 1.63 µM)	64 to 128 mg/L (≈ 104 to 208 µM)	
